Assay results reported in ChEMBL document CHEMBL1130397, “Structure-activity relationships of (4-acylpyrrol-2-yl)alkanoic acids as inhibitors of the cytosolic phospholipase A2: variation of the substituents in positions 1, 3, and 5” (J Med Chem, 1997).
The source made the active and inactive calls. No cut-off for these calls is given here.

Experiments:
[1] = molecular target: T1, Cytosolic phospholipase A2 (Bos taurus, UniProt A4IFJ5); assay: Inhibition of cPLA2 measuring Calcium ionophore A-23,187-induced arachidonic acid release from bovine platelets with HPLC/UV detection.; assay type: functional
T1 sequence (A4IFJ5 whole entry): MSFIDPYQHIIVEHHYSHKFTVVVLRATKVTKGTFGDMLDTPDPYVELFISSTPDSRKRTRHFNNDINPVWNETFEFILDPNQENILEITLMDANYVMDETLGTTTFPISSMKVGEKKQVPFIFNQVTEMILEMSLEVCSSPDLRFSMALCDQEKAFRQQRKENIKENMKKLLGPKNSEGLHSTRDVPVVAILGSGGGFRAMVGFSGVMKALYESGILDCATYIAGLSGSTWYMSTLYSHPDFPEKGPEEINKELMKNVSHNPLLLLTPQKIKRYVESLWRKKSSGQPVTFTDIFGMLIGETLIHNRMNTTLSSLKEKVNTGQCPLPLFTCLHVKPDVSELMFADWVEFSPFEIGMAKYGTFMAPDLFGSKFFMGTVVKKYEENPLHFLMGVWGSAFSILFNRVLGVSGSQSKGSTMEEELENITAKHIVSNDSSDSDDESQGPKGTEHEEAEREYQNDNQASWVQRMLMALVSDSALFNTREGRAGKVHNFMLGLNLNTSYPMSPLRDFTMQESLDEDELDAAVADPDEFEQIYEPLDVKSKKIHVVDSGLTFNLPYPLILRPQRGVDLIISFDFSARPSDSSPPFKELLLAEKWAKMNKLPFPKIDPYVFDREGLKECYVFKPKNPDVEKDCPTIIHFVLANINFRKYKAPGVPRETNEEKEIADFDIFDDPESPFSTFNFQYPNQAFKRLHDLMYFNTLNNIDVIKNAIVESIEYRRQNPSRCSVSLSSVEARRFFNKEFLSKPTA
In short: (§1)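 Bovine platelet suspension stimulated with calcium ionophore A23187; released arachidonic acid quantified by HPLC/UV. Test compounds in DMSO, or DMSO–0.05 M ethanolic NaOH, added after platelets in the latter case to protect ETYA. Assays run within 36 h of platelet isolation; platelets stored at 4 °C. Values averaged from at least two runs, error within ±20%.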

[2] = Percentage platelet cell lysis at 33 uM measured by turbidimetry.; assay type: functional, Bos taurus
In short: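 Turbidimetric lysis: ETYA solution, then test compound or solvent control, then bovine platelet suspension and calcium chloride at 37 °C. After dilution with phosphate-buffered saline, absorbance read at 800 nm; lysis lowers absorbance. Compounds dissolved in DMSO or DMSO–0.05 M ethanolic NaOH (1+1). Performed within 36 h of platelet isolation; platelets kept at 4 °C.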

[3] = system: Cytosolic phospholipase A2 (Bos taurus); assay: Inhibition of cPLA2 measuring Calcium ionophore A-23,187-induced arachidonic acid release from bovine platelets with HPLC/UV detection. at 3.3 uM concentration.
[4] = Ability of arachidonic acid release at 10 uM; assay type: functional; in short: as §1
[5] = molecular target: T1, Cytosolic phospholipase A2; assay: Inhibition of cPLA2 measuring Calcium ionophore A-23,187-induced arachidonic acid release from bovine platelets with HPLC/UV detection; assay type: functional; in short: as §1
[6] = system: Cytosolic phospholipase A2 (Bos taurus); assay: Inhibition of cPLA2 measuring Calcium ionophore A-23,187-induced arachidonic acid release from bovine platelets with HPLC/UV detection; Not active at 20 uM
[7] = system: Cytosolic phospholipase A2 (Bos taurus); assay: Inhibition of cPLA2 measuring Calcium ionophore A-23,187-induced arachidonic acid release from bovine platelets with HPLC/UV detection; 0% inhibition at 3.3 uM concentration.
[8] = system: Cytosolic phospholipase A2 (Bos taurus); assay: Inhibition of cPLA2 measuring Calcium ionophore A-23,187-induced arachidonic acid release from bovine platelets with HPLC/UV detection.; NA = 0% inhibition at 3.3 uM
[9] = 33 uM, in the assay text read “at 33 uM” for “at 10 uM”

Compound	Lysis [2] [%]	IC50 ([1]; read-out: IC50) [µM]	also measured
CCCCCCCCCCCCCCCCCC(=O)c1c(C)c(CC(=O)O)n(CCCCCCC)c1C	19	–	IC50 [1]: Not Active
CCCCCCCCCCCCCCCCNC(=O)[C@@H]1CCCN1	0	13	–
CCCCCCCCCCCCCCCCCC(=O)c1c(C)c(CCC(=O)O)n(C)c1C	0	13	–
CCCCCCCCCCCCCCCCCC(=O)c1c(C)c(CC(=O)O)n(C)c1C	0	10	–
CCCCCCCCCCCCCCCCCC(=O)c1c(C)c(CCC(=O)O)n(Cc2ccc(C(=O)O)cc2)c1C	57	–	inhibition [3]: 47%
CCCCCCCCCCCCCCCCCC(=O)c1c(C)c(CCC(=O)O)n(Cc2ccc(O)cc2)c1C	0	–	inhibition [3]: 30%
CCCCCCCCCCCCCCCCCC(=O)c1c(C)c(CCC(=O)O)n(CCCCCC#N)c1C	39	–	inhibition [3]: 40%
CCCCCCCCCCCCCCCCCC(=O)c1c(C)c(CC(=O)O)n(C)c1CCCCCCCCCCCC	0	–	Activity [4, 9]: 1.5 fold
CCCCCCCCCCCCCCCCCC(=O)c1cc(CC(=O)O)n(C)c1	0	15	–
CCCCCCCCCCCC(=O)c1c(C)c(CCC(=O)O)n(CCCCC(=O)O)c1C	0	–	IC50 [5]: 3.9 µM
CCCCCCCCCCCC(=O)c1c(C)c(CC(=O)O)n(CCCCCCC(=O)O)c1C	0	–	IC50 [5]: 5.6 µM
CCCCCCCCCCCCCCCCCC(=O)c1c(C)c(CC(=O)O)n(CCC)c1C	34	8	–
CCCCCCCCCCCCCCCCCC(=O)c1c(C)c(CCC(=O)O)n(Cc2ccc(OC)cc2)c1C	12	–	inhibition [3]: 31%
CCCCCCCCCCCCCCCCCC(=O)c1c(C)c(CCC(=O)O)n(Cc2ccccc2)c1C	19	12	inhibition [3]: 20%
CCCCCCCCCCCCCCCCCC(=O)c1c(C)c(CCC(=O)O)n(CCC)c1C	0	11	–
CCCCCCCCCCCC(=O)c1c(C)c(CCC(=O)O)n(C)c1C	0	–	IC50 [5]: 13 µM
CCCCCCCCCCCC(=O)c1c(C)c(CCC(=O)O)n(CCCCCC(=O)O)c1C	0	–	IC50 [5]: 3.4 µM
CCCCC/C=C\C/C=C\C/C=C\C/C=C\CCCC(=O)C(F)(F)F [ARACHIDONYL TRIFLUOROMETHYLKETONE]	31	–	–
CCCCCCCCCCCC(=O)c1c(C)c(CCC(=O)O)n(CCC(=O)O)c1C	0	–	IC50 [5]: 8 µM
CCCCCCCCCCCCCCCCCC(=O)c1c(CCCCCCCCCCCC)c(CC(=O)O)n(C)c1C	0	–	Activity [4, 9]: 1.5 fold
CCCCCCCCCCCCCCCCCC(=O)c1c(C)c(CC(=O)O)n(CCCCCC)c1C	37	> 10	–
CCCCCCCCCCCC(=O)c1c(C)c(CC(=O)O)n(CCCCCCCC(=O)O)c1C	0	–	IC50 [5]: 3.7 µM
CCCCCCCCCCCCCCCCCC(=O)c1c(C)c(CCC(=O)O)n(CCCCCCN(C)C)c1C	0	–	inhibition [3]: 33%
CCCCCCCCCCCCCCCCCC(=O)c1c(Cc2ccccc2)c(CC(=O)O)n(C)c1C	22	10	–

Compound	Lysis [2] [%]	IC50 ([1]; read-out: IC50) [µM]	also measured
CCCCCCCCCCCCCCCCCC(=O)c1c(C)c(CCC(=O)O)n(Cc2ccc(C#N)cc2)c1C	26	–	inhibition [3]: 15%
CCCCCCCCCCCCCCCCCC(=O)c1c(C)c(CCC(=O)O)n(CCCCC)c1C	13	10	inhibition [3]: 23%
CCCCCCCCCCCCCCCCCC(=O)c1c(C)c(CCC(=O)O)n(Cc2ccc(C)cc2)c1C	14	–	IC50 [6]: Not Active; inhibition [7]: inactive
CCCCCCCCCCCCCCCCCC(=O)c1c(C)c(CC(=O)O)n(Cc2ccccc2)c1C	32	7	–
CCCCCCCCCCCCCCCCCC(=O)c1c(C)c(CCC(=O)O)n(Cc2ccc(C(=O)N(C)C)cc2)c1C	42	–	inhibition [3]: 34%
CCCCCCCCCCCCCCCCCC(=O)c1c(C)c(CCC(=O)O)n(CCCCCC(=O)N(C)C)c1C	67	–	inhibition [3]: 38%
CCCCCCCCCCCCCCCCCC(=O)c1c(C)c(CCC(=O)O)n(CCCCCC(=O)O)c1C	54	–	inhibition [3]: 52%
CCCCCCCCCCCC(=O)c1c(C)c(CC(=O)O)n(CCCCCCCCC(=O)O)c1C	21	–	IC50 [5]: 3.3 µM
CCCCCCCCCCCCCCCCCC(=O)c1c(C)c(CC(=O)O)n(CCCCCCCCCCCC)c1C	0	–	Activity [4, 9]: 1.5 fold
CCCCCCCCCCCC(=O)c1c(C)c(CC(=O)O)n(C)c1C	0	–	IC50 [5]: 11 µM
CCCCCCCCCCCC(=O)c1c(C)c(CC(=O)O)n(CCCCCC(=O)O)c1C	0	–	IC50 [5]: 11 µM
CCCCCCCCCCCCCCCCCC(=O)c1c(C)c(CCC(=O)O)n(Cc2ccc(C(F)(F)F)cc2)c1C	13	–	inhibition [7]: inactive
CCCCCCCCCCCCCCCCCC(=O)c1c(C)c(CCC(=O)O)n(Cc2ccc(C(N)=O)cc2)c1C	0	–	inhibition [3]: 44%
CCCCCCCCCCCC(=O)c1c(C)c(CCC(=O)O)n(CCCCCCC(=O)O)c1C	0	–	IC50 [5]: 3.8 µM
CCCCCCCCCCCCCCCCCC(=O)c1cc(CCC(=O)O)n(C)c1	0	14	–
CCCCCCCCCCCCCCCCCC(=O)c1c(C)c(CC(=O)O)n(CC)c1C	10	9	–
CCCCCCCCCCCCCCCCCC(=O)c1c(C)c(CCC(=O)O)n(CC)c1C	0	11	–
CCCCCCCCCCCCCCCCCC(=O)c1c(C)c(CCC(=O)O)n(CCCCCC)c1C	10	–	IC50 [6]: Not Active; inhibition [8]: inactive
CCCCCCCCCCCCCCCCCC(=O)c1c(C)c(CC(=O)O)n(Cc2ccc(C)cc2)c1C	29	9	–
CCCCCCCCCCCCCCCCCC(=O)c1c(C)c(CC(=O)O)n(C)c1Cc1ccccc1	0	12	–
CCCCCCCCCCCCCCCCCC(=O)c1c(Cc2ccccc2)c(CC(=O)O)n(Cc2ccccc2)c1C	24	–	Activity ([4]; 10 uM): 1.3 fold
CCCCCCCCCCCCCCCCCC(=O)c1c(C)c(CCC(=O)O)n(CCCCCCO)c1C	0	–	inhibition [3]: 20%
CCCCCCCCCCCCCCCCCC(=O)c1c(C)c(CCC(=O)O)n(Cc2ccc(Cl)cc2)c1C	13	–	inhibition [7]: inactive
CCCCCCCCCCCC(=O)c1c(C)c(CCC(=O)O)n(CCCCCCCC(=O)O)c1C	0	–	IC50 [5]: 3.6 µM
